Measured values collected from several papers.
Protocols differ between the studies behind these lines.
Target: Tau-tubulin kinase 2 (TTBK2, Homo sapiens, UniProt Q6IQ55)
Effect on: enzyme activity
Action: inhibitor

Compound | technique | concentration | quantity | value
O=C(Nc1cnn(-c2csc(C(=O)NC3COC3)c2)c1)Nc1ccccc1Cl |  | 5 µM | remaining activity | 107%
CC(C)(C)c1nc2c(s1)c1nc(N)ncc1c1ccc(NS(=O)(=O)c3c(F)cccc3F)c(F)c12 | radiometric | 1 µM | remaining activity | 104%
FC(F)(F)Oc1cccc(-c2cnc3ccc(-c4ccncc4)nn23)c1 | radiometric | 1 µM | activity vs control | 96%
CC(C)(C)c1nc(-c2cccc(NS(=O)(=O)c3c(F)cccc3F)c2F)c(-c2ccnc(N)n2)s1 | radiometric | 1 µM | remaining activity | 104%
Cc1ccc(C(=O)NCc2ccsc2)cc1C#Cc1cn(C(C)C)c2ncnc(N)c12 |  | 1 µM | activity vs control | 87%
CC(C)(O)[C@H]1CC[C@H](Nc2ccc3ncc(-c4cccc(C(F)(F)F)c4)n3n2)CC1 |  | 1 µM | remaining activity | 94.4%
COc1cc(Nc2cnc(C#N)c(O[C@H](C)CN(C)C)n2)ncc1-c1cnn(C)c1 | radiometric | 1 µM | remaining activity | 100%
COc1cc(/C=C/C(=O)CC(=O)/C=C/c2ccc(O)c(OC)c2)ccc1O |  | 1 µM | activity vs control | 115%
CN1CC(Oc2cnc(C#N)cc2-c2ccn3nc(NC(=O)C4CC4)cc3c2)C1 |  | 1 µM | inhibition | 13%
O=C(Nc1cnn(-c2csc(C(=O)NC3COC3)c2)c1)Nc1c(F)cccc1Cl |  | 5 µM | remaining activity | 104%
COc1cc(Cl)c(C(=O)N[C@@H](CN[C@H]2CC[C@@H](N)CC2)Cc2ccc(C#N)cc2)cc1-c1ccc(CN[C@H](C)c2ccc(C)cc2)o1 |  | 1 µM | remaining activity | 96%
